# Source: ChEMBL document CHEMBL3785029, “Synthesis and Characterization of Fatty Acid Conjugates of Niacin and Salicylic Acid” (J Med Chem, 2016)
# Activity calls are given as the source filed them. No cut-off for these calls is given here.
# Experiments:
# [1] = Drug uptake in Sprague-Dawley rat liver at 300 mg/kg, po administered for 7 days measured 4 hrs post dose on day 7; assay type: ADME, organism-based; details: read-out: Drug uptake
# Procedure, shortened: (§1)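 Male Sprague Dawley rats, groups of 4, dosed orally at 300 mg/kg once daily for 14 days. Animals killed on days 1, 3, 7 and 14, with plasma, brain, epididymal fat, liver and muscle taken 4 hr after dosing. Parent, salicylic acid and salicyluric acid were measured.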
# [2] = target: T1, Fatty-acid amide hydrolase 1 (Rattus norvegicus, UniProt P97612); assay: Drug metabolism in rat liver lysate assessed as FAAH-mediated compound hydrolysis at 5 uM by LC-MS-MS analysis in the presence of PF3845; assay type: ADME, tissue-based
# T1 sequence (P97612 whole entry): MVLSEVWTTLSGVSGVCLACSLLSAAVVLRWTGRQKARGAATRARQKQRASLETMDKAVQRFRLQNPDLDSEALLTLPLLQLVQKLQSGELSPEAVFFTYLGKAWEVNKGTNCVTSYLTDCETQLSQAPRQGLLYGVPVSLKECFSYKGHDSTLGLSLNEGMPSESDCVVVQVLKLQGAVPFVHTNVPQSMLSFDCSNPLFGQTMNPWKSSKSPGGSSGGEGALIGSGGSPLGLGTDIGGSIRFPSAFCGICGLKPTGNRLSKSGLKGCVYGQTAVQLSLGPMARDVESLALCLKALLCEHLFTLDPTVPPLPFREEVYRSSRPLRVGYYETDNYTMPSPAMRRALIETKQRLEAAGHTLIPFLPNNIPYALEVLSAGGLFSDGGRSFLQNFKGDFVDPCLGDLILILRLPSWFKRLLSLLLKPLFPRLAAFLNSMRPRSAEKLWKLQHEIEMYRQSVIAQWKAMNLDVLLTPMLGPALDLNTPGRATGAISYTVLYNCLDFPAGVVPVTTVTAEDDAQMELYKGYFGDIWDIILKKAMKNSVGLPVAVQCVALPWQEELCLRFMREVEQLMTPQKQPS
# Procedure, shortened: (§2)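 Rat liver lysate, 3 mg/mL final, in 50 mM HEPES / 1 mM EDTA buffer, pre-equilibrated 20 min at 37 °C; reaction started by adding compound in DMSO; incubated at 37 °C and loss of starting material monitored by LC/MS/MS; FAAH inhibitor PF-3845 added where indicated.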
# [3] = target: T1, Fatty-acid amide hydrolase 1; assay: Drug metabolism in rat liver lysate assessed as FAAH-mediated compound hydrolysis at 5 uM by LC-MS-MS analysis; assay type: ADME, tissue-based; procedure, shortened: as §2
# [4] = Drug uptake in Sprague-Dawley rat epididymal fat at 300 mg/kg, po administered for 14 days followed by 7 day washout cycle measured on day 21; assay type: ADME, organism-based, Epididymal fat pad; details: in vivo
# [5] = Drug metabolism in Sprague-Dawley rat epididymal fat assessed as salicyluric acid formation at 300 mg/kg, po administered for 14 days followed by 7 day washout cycle measured on day 21; assay type: ADME, organism-based, Epididymal fat pad; details: in vivo
# [6] = Drug metabolism in Sprague-Dawley rat epididymal fat assessed as salicyluric acid formation at 300 mg/kg, po administered for 7 days measured 4 hrs post dose on day 7; assay type: ADME, organism-based, Epididymal fat pad; details: in vivo; procedure, shortened: as §1
# Plasma [7] = assay: Drug metabolism in Sprague-Dawley rat plasma assessed as salicyluric acid formation at 300 mg/kg, po measured up to 24 hrs post dose; assay type: ADME, organism-based; details: in vivo
# Procedure, shortened: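 Single oral dose of 300 mg/kg to Sprague Dawley rats. Plasma collected at 0, 0.5, 1, 2, 4, 8 and 24 hr. Analytes were the parent, the salicylate-linker and linker-DHA metabolites, salicylic acid and salicyluric acid; Cmax and AUClast derived.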
# Plasma [8] = assay: Metabolic stability in mouse plasma at 5 uM up to 2 hrs by LC-MS-MS analysis; assay type: ADME, cell-free
# Procedure, shortened: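 Plasma from each species diluted to 50% with 0.05 M PBS pH 7.4 and prewarmed to 37 °C; compound added at 5 µM final (from DMSO stock diluted in MeOH); triplicate incubations at 37 °C, sampled at 0, 30, 60, 120 min, quenched with acetonitrile containing internal standard, centrifuged, analysed by LC/MS/MS.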
# Plasma [9] = assay: Drug metabolism in Sprague-Dawley rat plasma assessed as nicotinuric acid formation at 300 mg/kg, qd administered through oral gavage for 7 days measured 2 hrs post last dose by LC/MS/MS analysis; assay type: ADME, organism-based; details: in vivo
# Intestine = assay: Drug metabolism in Sprague-Dawley rat intestine assessed as nicotinuric acid formation at 300 mg/kg, qd administered through oral gavage for 7 days measured 2 hrs post last dose by LC/MS/MS analysis; assay type: ADME, organism-based; details: in vivo
# Mus musculus = assay: Inhibition of LDL cholesterol levels in po dosed ApoE*3-Leiden mouse plasma administered for 16 weeks; assay type: functional, organism-based
# Procedure, shortened: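 Transgenic ApoE*3-Leiden mice on high-cholesterol Western-type diet dosed over 16 weeks; plasma PCSK9, total cholesterol, triglycerides and lipoprotein profile (VLDL, LDL) assessed at study end.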
# Liver = assay: Drug metabolism in Sprague-Dawley rat liver assessed as linker EPA metabolite (5Z,8Z,11Z,14Z,17Z)-N-(2-aminoethyl)icosa-5,8,11,14,17-pentaenamide formation at 300 mg/kg, qd administered through oral gavage for 7 days measured 2 hrs post last dose by LC/MS/MS analysis; assay type: ADME, organism-based; details: in vivo
concentration at 4 h [1] [ng/g],Drug metabolism [3],Drug uptake [4],Drug metabolism [5],Drug metabolism [6] [ng/g],Drug metabolism (Plasma [7]),Compound,Drug metabolism [2],Stability (Plasma [8]),Drug metabolism (Plasma [9]) [ng/mL],Drug metabolism (Intestine) [ng/g],Drug metabolism ([3]; TDE = time-dependent effect),inhibition (Mus musculus),Drug metabolism (Liver) [ng/g]
331,metabolite_detected,Not Active,metabolite_notdetected,203.71,metabolite_detected,CC/C=C\C/C=C\C/C=C\C/C=C\C/C=C\C/C=C\CCC(=O)NCCNC(=O)c1ccccc1O [EDASALONEXENT],metabolite_notdetected,,,,,,
,,,,,,CC/C=C\C/C=C\C/C=C\C/C=C\C/C=C\CCCC(=O)NCCNC(=O)c1cccnc1,metabolite_notdetected,Stable,3220,1387,tde,Active,8.7
